Results reported in ChEMBL document CHEMBL2385050 (J Med Chem, 2013).

Key:
[1] = molecular target: Estrogen receptor beta (Homo sapiens) (UniProt Q92731); experiment: Displacement of fluorescent ES2 from human recombinant ERbeta at 100 uM after 2 hrs by fluorimetric analysis relative to control
In short: (§1)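 Fluorescence polarization competition with fluorescent estrogen ligand ES2 (9 nM) and recombinant human ER-α (30 nM) or ER-β (20 nM). Buffer: 100 mM potassium phosphate, 100 μg/mL BGG, 0.02% NaN3. Samples in methanol or methanol/dichloromethane; 2 h incubation protected from light. Read at Ex/Em 485/530 nm. Result is % polarization remaining vs vehicle control; mean of at least three experiments.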

[2] = molecular target: T1, Aromatase (Homo sapiens, UniProt P11511); experiment: Inhibition of human recombinant microsomal aromatase-mediated 7-methoxy-4-trifluoromethylcoumarin conversion to 7-hydroxytrifluoromethylcoumarin preincubated for 10 mins measured after 30 mins by fluorescence assay
T1 sequence (P11511 whole entry): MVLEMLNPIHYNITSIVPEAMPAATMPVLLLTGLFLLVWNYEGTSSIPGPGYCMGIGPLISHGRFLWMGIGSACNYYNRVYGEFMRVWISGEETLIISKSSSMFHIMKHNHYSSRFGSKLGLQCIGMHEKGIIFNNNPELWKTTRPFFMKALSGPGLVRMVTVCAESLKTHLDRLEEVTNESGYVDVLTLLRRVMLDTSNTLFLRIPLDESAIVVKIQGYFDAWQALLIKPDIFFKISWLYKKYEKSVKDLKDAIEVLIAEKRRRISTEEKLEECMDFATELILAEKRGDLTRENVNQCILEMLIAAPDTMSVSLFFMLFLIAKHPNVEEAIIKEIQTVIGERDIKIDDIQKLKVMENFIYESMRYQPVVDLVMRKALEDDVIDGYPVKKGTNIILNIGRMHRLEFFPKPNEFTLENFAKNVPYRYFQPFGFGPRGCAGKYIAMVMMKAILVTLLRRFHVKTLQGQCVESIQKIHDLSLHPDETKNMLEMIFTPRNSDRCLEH
In short: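 Recombinant human CYP19 with MFC substrate in 0.1 M potassium phosphate pH 7.4; samples in methanol or methanol/dichloromethane, prewarmed 10 min at 37 °C with NADPH-generating cofactor mix (NADP+, MgCl2, glucose-6-phosphate, G6PDH), then 30 min reaction, stopped with 0.1 M Tris base in acetonitrile.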

[3] = molecular target: T2, Estrogen receptor (Homo sapiens) (UniProt P03372); experiment: Displacement of fluorescent ES2 from human recombinant ERalpha at 100 uM after 2 hrs by fluorimetric analysis relative to control; in short: as §1
T2 sequence (whole entry): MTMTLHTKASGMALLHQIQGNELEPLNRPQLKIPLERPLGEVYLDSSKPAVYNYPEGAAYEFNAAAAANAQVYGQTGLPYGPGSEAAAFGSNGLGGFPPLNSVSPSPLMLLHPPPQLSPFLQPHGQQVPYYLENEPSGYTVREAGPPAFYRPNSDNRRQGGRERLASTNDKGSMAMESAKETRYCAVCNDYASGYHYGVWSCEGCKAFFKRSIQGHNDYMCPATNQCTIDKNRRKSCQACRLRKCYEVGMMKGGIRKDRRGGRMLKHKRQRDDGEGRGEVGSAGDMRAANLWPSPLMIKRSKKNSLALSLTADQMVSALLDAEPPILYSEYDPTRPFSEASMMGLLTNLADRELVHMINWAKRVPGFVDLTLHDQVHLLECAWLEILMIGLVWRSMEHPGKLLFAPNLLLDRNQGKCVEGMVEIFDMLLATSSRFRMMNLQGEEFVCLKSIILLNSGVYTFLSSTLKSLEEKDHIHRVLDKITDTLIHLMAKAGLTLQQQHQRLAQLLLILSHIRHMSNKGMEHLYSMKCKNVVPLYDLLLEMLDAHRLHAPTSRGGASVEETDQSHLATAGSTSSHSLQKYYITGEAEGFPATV

[4] = molecular target: T1, Aromatase; experiment: Inhibition of human recombinant placental aromatase
In short: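 Recombinant human aromatase (CYP19) in microsomal incubations with fluorogenic substrate MFC, read as conversion to HFC. Compounds in methanol or methanol/dichloromethane, prewarmed 10 min at 37 °C with NADPH-regenerating mix, then enzyme/substrate in 0.1 M potassium phosphate pH 7.4 added. Activity given as % of vehicle control.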

[5] = molecular target: T1, Aromatase; experiment: Inhibition of human recombinant microsomal aromatase-mediated 7-methoxy-4-trifluoromethylcoumarin conversion to 7-hydroxytrifluoromethylcoumarin at 50 uM preincubated for 10 mins measured after 30 mins by fluorescence assay relative to control; conditions: probe 7-methoxy-4-trifluoromethylcoumarin
In short: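 Recombinant human CYP19 microsomal incubation, linear-range conditions. Samples in methanol or methanol/dichloromethane, prewarmed 10 min at 37 °C with NADPH-regenerating cofactor mix. Enzyme and MFC substrate added in 0.1 M potassium phosphate pH 7.4; 30 min reaction; stopped with Tris base in acetonitrile. HFC read at Ex/Em 409/530 nm against a standard curve. Result is % activity remaining vs vehicle; mean of at least three experiments.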

[6] = system: Mus musculus; experiment: Tmax in NOD/SCID mouse at 100 mg/kg, po by LC-MS-MS analysis; type: ADME, organism-based; parameters: dose 100 mg/kg, route oral; conditions: in vivo
In short: (§2)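 Mixed E,Z material (E:Z 45:55 by LC-MS-MS), 100 mg/kg single oral gavage, 10-week-old female NOD/SCID mice. Each mouse bled once by tail vein (n = 3 per time point), sampling up to 24 h. Plasma E and Z isomers quantified by LC-MS-MS. Parameters are from mean plasma concentrations (n = 3).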

[7] = molecular target: T3, Estrogen receptor (Homo sapiens, UniProt P03372); experiment: Displacement of fluorescent ES2 from human recombinant ERalpha after 2 hrs by fluorimetric analysis
T3 sequence (P03372 whole entry): T2 sequence (whole entry)

[8] = Apparent oral clearance in NOD/SCID mouse at 100 mg/kg, po by LC-MS-MS analysis; type: ADME, organism-based; parameters: dose 100 mg/kg, route oral; conditions: in vivo; in short: as §2
[9] = Apparent volume of distribution during terminal phase in NOD/SCID mouse at 100 mg/kg, po by LC-MS-MS analysis; type: ADME, organism-based; parameters: dose 100 mg/kg, route oral; conditions: in vivo, read-out: Vz/F; in short: as §2
[10] = system: Mus musculus; experiment: Clast in NOD/SCID mouse at 100 mg/kg, po by LC-MS-MS analysis; type: ADME, organism-based; parameters: dose 100 mg/kg, route oral; conditions: in vivo; in short: as §2
[11] = system: Mus musculus; experiment: Cmax in NOD/SCID mouse at 100 mg/kg, po by LC-MS-MS analysis; type: ADME, organism-based; parameters: dose 100 mg/kg, route oral; conditions: in vivo; in short: as §2
[12] = system: Mus musculus; experiment: Half life in NOD/SCID mouse at 100 mg/kg, po by LC-MS-MS analysis; type: ADME, organism-based; parameters: dose 100 mg/kg, route oral; conditions: in vivo; in short: as §2
[13] = (§3) AUClast in NOD/SCID mouse at 100 mg/kg, po by LC-MS-MS analysis; type: ADME, organism-based, Plasma; parameters: time 0 - last, dose 100 mg/kg, route oral; conditions: NOD/SCID, plasma; in short: as §2
[14] = system: Mus musculus; experiment: as §3; type: ADME, organism-based, Plasma; parameters: time 0 - last, dose 100 mg/kg, route oral; conditions: in vivo; in short: as §2

Estrogen receptor beta (Homo sapiens), sequence (Q92731 whole entry): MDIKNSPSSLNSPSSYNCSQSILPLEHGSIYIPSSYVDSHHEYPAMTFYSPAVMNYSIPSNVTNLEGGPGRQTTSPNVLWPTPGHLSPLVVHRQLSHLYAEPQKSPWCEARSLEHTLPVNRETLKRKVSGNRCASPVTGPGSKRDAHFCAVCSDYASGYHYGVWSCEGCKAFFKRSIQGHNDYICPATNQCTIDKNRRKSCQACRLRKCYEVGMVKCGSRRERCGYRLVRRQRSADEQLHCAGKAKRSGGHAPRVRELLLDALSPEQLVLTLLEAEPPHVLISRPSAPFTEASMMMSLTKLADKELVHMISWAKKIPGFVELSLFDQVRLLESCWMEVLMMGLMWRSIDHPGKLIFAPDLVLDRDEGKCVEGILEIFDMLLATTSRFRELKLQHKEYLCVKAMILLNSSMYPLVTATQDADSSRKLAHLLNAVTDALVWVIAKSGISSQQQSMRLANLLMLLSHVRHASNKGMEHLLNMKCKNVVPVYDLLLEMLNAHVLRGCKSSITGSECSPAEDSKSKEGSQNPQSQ

`CC/C(=C(\c1ccc(O)cc1)c1ccc(OCC(N)=O)cc1)c1ccccc1` gave an Activity [1] of 71%, an IC50 [2] of 9.26 µM and an Activity [3] of 57%.
Molecule `CCC(=C(c1ccc(O)cc1)c1ccc(OCCN(C)C)cc1)c1ccccc1` has an IC50 [4] of 530 µM.
Molecule `CC/C(=C(\c1ccc(O)cc1)c1ccc(OCCNC)cc1)c1ccccc1` (mixture of isomers) [ENDOXIFEN] has an IC50 [4] of 6 µM.
`CCC(=C(c1ccc(O)cc1)c1ccc(O)cc1)c1ccccc1` showed an Activity [3] of 80%.
Molecule `CC/C(=C(/c1ccc(OCC(N)=O)cc1)c1ccc(OC(=O)C(C)(C)C)cc1)c1ccccc1` has an Activity [1] of 45%, an Activity [3] of 56% and an inhibition at 0.5 h, 50 µM [5] of 0%.
`CC/C(=C(/c1ccc(O)cc1)c1ccc(OC(=O)C(C)(C)C)cc1)c1ccccc1` showed an Activity [1] of 68%, an Activity [3] of 68% and an inhibition at 0.5 h, 50 µM [5] of 8%.
In the case of `CC/C(=C(\c1ccc(O)cc1)c1ccc(OCCN)cc1)c1ccccc1`, the Tmax [6] is reported as 1 h, the EC50 [7] is reported as 0.017 µM and the CL/F [8] is reported as 0.267 mL/min. For the same molecule, the Vd/F [9] was 0.5 L, the Clast [10] was 900 ng/mL and the Cmax [11] was 2100 ng/mL. For the same molecule, the t1/2 [12] was 22.7 h and the AUC(0-t) [13] was 35100 ng·h/mL.
With `CC/C(=C(/c1ccc(O)cc1)c1ccc(OCCN)cc1)c1ccccc1` the Tmax [6] was 2 h, the EC50 [7] was 0.0587 µM and the CL/F [8] was 1.52 mL/min. For the same molecule, the Vd/F [9] was 2.8 L, the Clast [10] was 100 ng/mL and the Cmax [11] was 700 ng/mL. It also gave a t1/2 [12] of 21.4 h and an AUClast [14] of 5800 ng·h/mL.
